Bioassay records from PubChem.
Only some compounds are listed: those with a hit (about 3.8% of all), similar ones and a draw of the others.
KCNK3 inh – human KCNK3 channel inhibition, primary screen; CHO-KCNK3 thallium flux, FluxOR fluorescence; hits give low values; B-score at 10 µM; actives 0.84% (n = 340,000); AID 602410;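 active = B-score under library mean minus 4 SD, starting fluorescence ratio at most library mean plus 5 SD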;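 also: more negative B-score means stronger inhibition of thallium flux through KCNK3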
KCNK9 inh – inhibitors of human KCNK9 two-pore domain potassium channel | Q9NPC2 | HEK293 KCNK9, FluxOR thallium flux fluorescence; hits give low values | B-score at 10 µM | actives 1.2% (n = 310,000) | AID 488922;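 active = ratio B-score over 3 SD below the library mean, with starting fluorescence within 5 SD of its mean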;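 also: negative B-score means less thallium flux so channel inhibition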
KCNQ1 block – blocks the human KCNQ1 potassium channel; CHO-K1 KCNQ1, FluxOR thallium flux fluorescence; hits give high values; B-score at 10 µM; AID 2642; P51787; actives 1.3% (n = 310,000);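 active = compounds whose thallium flux B-score, printed positive for inhibition, exceeds three library SD while starting fluorescence stays within three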;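 also: channel opened by potassium depolarization with thallium stimulus after 20 min compound exposure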
Kir21 block – blocks the mouse Kir2.1 inward-rectifier potassium channel; P35561; HEK293-Kir2.1, FluxOR thallium flux fluorescence; hits give low values; B-score at 10 µM; actives 0.85% (n = 310,000); AID 1672;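 active = fluorescence ratio B-score at or below minus 3 SD of library scores, with starting-brightness B-score within 2 SD, cut at about -4.2 in these data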;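 also: channel flux triggered by added potassium and thallium sulfate stimulus; B-score of peak minus minimum fluorescence over baseline after thallium stimulus; more negative B-score means stronger Kir2.1 block with less thallium influx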
hERG protect – hERG (human) protection from proarrhythmic block; CHO-hERG, FluxOR thallium flux, dofetilide IC70 present; Q12809; activation (rescue from dofetilide block), less the hit threshold, % at 10 µM; actives 0.51% (n = 310,000);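 active = activation above the mean of controls blocked by dofetilide plus 5 SD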;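 also: thallium influx through hERG after potassium depolarization seen as dye fluorescence rise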
Target sequence (Q12809 whole entry, looked up): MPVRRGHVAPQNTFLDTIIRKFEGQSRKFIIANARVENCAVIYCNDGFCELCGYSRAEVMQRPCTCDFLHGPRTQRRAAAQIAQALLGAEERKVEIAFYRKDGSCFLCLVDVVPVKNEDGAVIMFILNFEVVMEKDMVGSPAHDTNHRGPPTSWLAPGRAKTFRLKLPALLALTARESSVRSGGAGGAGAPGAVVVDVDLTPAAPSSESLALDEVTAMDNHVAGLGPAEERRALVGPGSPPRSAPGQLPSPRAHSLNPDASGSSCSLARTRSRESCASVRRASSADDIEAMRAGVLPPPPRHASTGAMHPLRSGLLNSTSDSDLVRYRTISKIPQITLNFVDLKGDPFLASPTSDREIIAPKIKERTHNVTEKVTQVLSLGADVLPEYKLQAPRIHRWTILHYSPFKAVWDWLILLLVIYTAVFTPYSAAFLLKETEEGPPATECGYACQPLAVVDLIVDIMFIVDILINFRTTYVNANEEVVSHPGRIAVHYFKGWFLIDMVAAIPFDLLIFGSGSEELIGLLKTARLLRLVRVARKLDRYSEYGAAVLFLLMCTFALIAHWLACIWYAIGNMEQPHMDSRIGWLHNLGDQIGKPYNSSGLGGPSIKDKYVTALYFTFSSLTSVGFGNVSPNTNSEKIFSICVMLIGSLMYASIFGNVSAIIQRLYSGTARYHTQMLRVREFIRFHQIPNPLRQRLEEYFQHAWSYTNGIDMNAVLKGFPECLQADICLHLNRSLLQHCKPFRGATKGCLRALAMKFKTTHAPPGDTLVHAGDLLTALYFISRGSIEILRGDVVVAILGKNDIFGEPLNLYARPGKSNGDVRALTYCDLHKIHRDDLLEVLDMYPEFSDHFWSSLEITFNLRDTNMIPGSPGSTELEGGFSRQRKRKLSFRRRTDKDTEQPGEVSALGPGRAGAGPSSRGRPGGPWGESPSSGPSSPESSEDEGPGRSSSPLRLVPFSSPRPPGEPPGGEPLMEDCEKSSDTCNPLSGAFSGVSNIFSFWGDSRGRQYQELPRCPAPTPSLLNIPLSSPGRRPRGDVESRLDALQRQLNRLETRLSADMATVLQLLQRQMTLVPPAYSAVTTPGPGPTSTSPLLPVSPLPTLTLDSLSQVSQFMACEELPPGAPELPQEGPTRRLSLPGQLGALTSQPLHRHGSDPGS
KCNQ1 pot – human KCNQ1 channel potentiation or activation; CHO-K1 KCNQ1, thallium flux FluxOR fluorescence; hits give high values; B-score at 10 µM; actives 0.35% (n = 310,000); AID 2648;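 active = fluorescence ratio B-score, a plate-corrected score, at least three library SD, with initial intensity B-score within 5 SD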
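Test system: CHO-K1 cells stably expressing KCNQ1 / Medium: assay buffer / Also added: depolarizing K+/Tl+ stimulus, K2SO4 and Tl2SO4 each 12.5 mM in 5x stock / Incubation: 90 min dye loading and 20 min compound exposure, both at room temperature / Signal: thallium influx via FluxOR fluorescence, kinetic imaging / Evaluation: B score of baseline-normalized fluorescence ratio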
The depositor's hits bear a star; i = inactive; / = no result shown.

SMILES | KCNK3 inh | KCNK9 inh | KCNQ1 block | Kir21 block | hERG protect | KCNQ1 pot
Nc1nc2c(s1)CCCCCCCCCC2 | i | i | i | -7.4* | -1 | i
O=C(Cc1cccc2ccccc12)NCCc1ccccc1 | i | i | i | -1.9 | -10 | i
O=C(COC(=O)CC(c1ccccc1)c1ccccc1)NCc1ccccc1 | i | i | i | -5.8* | -11 | i
CCOc1ccc(C(=O)Nc2ccccc2C(=O)O)cc1 | i | i | i | -1.1 | 7.5* | i
CCCN=C1CC(C)(C)CC(=O)/C1=C(/O)CCCN1C(=O)c2ccccc2C1=O | i | i | i | 0.04 | -21 | i
COc1ccccc1NC(=O)c1ccccc1NS(=O)(=O)c1cccs1 | i | i | 6* | 0.85 | -12 | i
CCC1(c2ccc(F)cc2)NC(=O)N(CC(=O)Nc2ccccc2Cl)C1=O (configuration not stated) | i | i | i | -0.12 | -6 | i
Cc1ccc(NC(=O)CC(O)(C(F)(F)F)C(F)(F)F)cc1 | i | i | 7* | 2.6 | -7 | i
Cc1ccc(N2C(=O)c3cccc4c(N5CCN(C)CC5)ccc(c34)C2=O)c2cccnc12 | / | i | 9* | -1.2 | -21 | i
COC(=O)/C(=C\Nc1cccc(Cl)c1C)c1ncc(C(F)(F)F)cc1Cl | i | i | i | -1 | -11 | i
O=C(CCc1nnc(C2(c3ccc(Cl)cc3)CCC2)o1)N1CCCC1 | i | i | i | -2.2 | -7 | i
COc1ccc(/C=N/NC(=O)c2cc(C(C)(C)C)[nH]n2)cc1COc1ccc(F)cc1F | i | i | 6* | 0.83 | -12 | i
C[C@@H]1CCC(=O)N(C[C@@H](C)CC#N)CC1 | i | i | i | -0.13 | 0 | i
CCN1CCN(CCNC(=O)c2ccc(/C=C3\Sc4ccccc4N(Cc4ccccc4F)C3=O)cc2)CC1 | i | i | 7* | -4.7* | -31 | i
CC(Nc1ccc(Cl)cc1)C(=O)NN (configuration not stated) | i | i | i | 0.07 | -7 | i
CC1CC(C)CN(CCCNC(=O)c2cc3c(s2)-c2ccccc2OC3)C1 (configuration not stated) | i | i | 6* | -2.5 | -13 | i
CCN(CC)S(=O)(=O)c1ccc(N2CC(C(=O)Nc3cccc(C(=O)NC4CC4)c3)CC2=O)cc1 (configuration not stated) | i | / | / | / | / | /
CCCN1CCN(CCCNC(=O)Cn2nc(C)n3c(cc4cc(F)ccc43)c2=O)CC1 | i | i | i | 0.35 | -8 | i
O=[N+]([O-])c1cccc(NC(=S)NCCc2ccccc2)c1 | i | i | 8* | 1.2 | -15 | i
CCOc1ccc(C2C(C(=O)OC)=C(C)N=C3SCCC(=O)N32)cc1OCC (configuration not stated) | -8.8* | i | i | 0.59 | -5 | i
O=C(COc1ccc([N+](=O)[O-])cc1Cl)NCC1CCCO1 (configuration not stated) | i | i | i | -1.6 | -6 | i
O=C(NC(=S)Nc1ncc(Br)cc1Br)c1ccccc1 | i | i | i | 1.5 | 1 | 7*
CN(C)c1ccc(N2[C@@H](CC(=O)O)c3cc(C(F)(F)F)ccc3S2(=O)=O)cc1 | i | i | i | -0.91 | -5 | i
COc1ccc(CNC(=O)c2csc(Cc3ccc(Cl)cc3)n2)cc1 | i | i | i | -9* | -8 | i
O=C1NC(Cc2c[nH]c3ccccc23)C(=O)N1CCOc1ccc(F)cc1 (configuration not stated) | i | i | i | -5.3* | -10 | i
SMILES | KCNK3 inh | KCNK9 inh | KCNQ1 block | Kir21 block | hERG protect | KCNQ1 pot
NC(=S)Nc1nc2ccccc2s1 | i | i | i | -0.87 | -3 | 8*
Cc1cccc(NC(=O)CCCn2c(=S)[nH]c3ccccc3c2=O)c1 | i | i | i | -1 | -10 | i
COCCN(C(=O)CSc1nnc(-c2ccccc2F)o1)c1c(N)n(CC(C)C)c(=O)[nH]c1=O | i | i | i | -0.02 | -15 | i
COc1cccc(OC)c1OCCOCCN1CCN(C)CC1 | i | i | i | 0.01 | 19* | 19*
COC(=O)C1=C(C)N(C)C(C)=C(C(=O)OC)C1c1ccncc1 | i | i | i | -0.67 | -14 | i
COc1ccc(N(CC(=O)NC2CC3CCC2C3)S(=O)(=O)c2ccc(C)cc2)cc1OC (configuration not stated) | i | i | i | 1.4 | -9 | i
CC(C)Nc1nc(Oc2ccc(Cl)cc2Cl)cc(C(F)(F)F)n1 | i | i | 7* | 1.6 | -10 | i
Fc1ccc(CSc2nnc(Cc3sc(-c4ccccc4)nc3-c3ccccc3)o2)cc1 | i | i | i | -0.36 | -14 | i
O=C(CSc1nc2nc(-c3cccs3)cc(C(F)(F)F)c2c(=O)[nH]1)Nc1ccc(F)c(F)c1 | i | i | 7* | 1.3 | -15 | i
Cc1cccc(NC(=S)NC(=O)c2ccc(Br)o2)c1C | i | i | i | 0.37 | 46* | i
COc1ccc(CNC(=O)c2csc(Cc3ccc(OC)cc3)n2)cc1 | i | i | i | -11* | 1 | i
O=C1CSC(c2cccc([N+](=O)[O-])c2)N1Cc1ccccc1 (configuration not stated) | i | i | i | -4.5* | 0 | i
Cc1c(Cl)c([N+](=O)[O-])nn1CCCC(=O)Nc1cc(Oc2ccccc2)cc([N+](=O)[O-])c1 | i | i | i | -0.05 | -2 | i
COc1ccc(C2NC(c3ccc(OC)c(OC)c3OC)C(C)C(=O)C2C)c(OC)c1OC (configuration not stated) | i | i | i | -0.03 | -2 | 10*
COc1cccc(C(=O)Nc2ccc(-c3nc4ccccc4o3)c(O)c2)c1 | i | i | i | -1 | -6 | i
Cc1c(Cc2ccccc2)sc(/N=C/c2ccc3ccccc3c2)c1C(N)=O | i | / | / | / | / | /
S=C(Nc1ccc(Br)cc1)NC1CCCC1 | i | i | i | -1.1 | -4 | i
O=C(C1CC1)N1CCc2sccc2C1c1ccc(Cl)cc1 (configuration not stated) | i | i | 6* | -2 | -3 | i
